The values below come from ChEMBL document CHEMBL4732220, “Design, synthesis and biological evaluation of mono- and bisquinoline methanamine derivatives as potential antiplasmodial agents” (Bioorg Med Chem Lett, 2021).

The test system of series [1] is Plasmodium falciparum. In words: Antiplasmodial activity against chloroquine-sensitive Plasmodium falciparum 3D7 assessed as parasite growth inhibition. It counts as functional, organism-based. In short, it runs like this:
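In vitro growth inhibition of P. falciparum 3D7. IC50 reported in µM, with 20 µM as the highest concentration tested.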

A short description of series [2]: Cytotoxicity against human HeLa cells assessed as cell viability at 20 uM relative to control. It counts as cell-based. The following applies: read-out: Activity. In short, it runs like this:
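Mammalian HeLa cells incubated with test compound at a single 20 µM concentration. Read-out is the percentage of viable cells remaining after incubation.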

Series [3] deals with Plasmodium falciparum. In words: Antimalarial activity against synchronized ring stage chloroquine-sensitive Plasmodium falciparum assessed as parasite growth inhibition incubated for 48 hrs in presence of 10% human plasma by hypoxanthine assay. It counts as functional, organism-based.

A value given as a limit tells only on which side of the number the result lay.

On to `COc1nc2ccccc2cc1CNCc1ccco1`, for which the IC50 in the series with Plasmodium falciparum [1] was above 20 µM. Besides, the viability at 20 µM in series [2] stood at 88.9%.
On to `COc1nc2ccccc2cc1CNCc1ccccn1`, for which, in the series on Plasmodium falciparum [1], the IC50 came out at 1.4 µM. Besides, the viability at 20 µM in series [2] was found to be 44.3%.
The matching figures for `COc1nc2cc(C)cc(C)c2cc1CNCc1cccnc1`: above 20 µM and 76.7%.
On to `COc1nc2ccc(F)cc2cc1CNCc1cccnc1`, for which the IC50 in the series with Plasmodium falciparum [1] turned out to be 17.9 µM. Moreover, the viability at 20 µM in series [2] amounted to 97.2%.
In the case of `Clc1nc2ccccc2cc1CNCc1ccccn1`, the 50% inhibitory concentration (IC50) with Plasmodium falciparum [1] is above 20 µM. Besides, the viability at 20 µM in series [2] is 65.6%.
`COc1nc2ccc(Cl)cc2cc1CNCc1cccnc1`: the half-inhibitory concentration (IC50) in the series with Plasmodium falciparum [1] was determined as 16.8 µM. The viability at 20 µM in series [2] was found to be 100%.
Regarding `Fc1ccc2nc(Cl)c(CN(Cc3ccccn3)Cc3cc4cc(F)ccc4nc3Cl)cc2c1`, in the series on Plasmodium falciparum [1], the IC50 was determined as 9.8 µM. In addition, the viability at 20 µM in series [2] was found to be 98.7%.
In the case of `COc1ccc2nc(OC)c(CNCc3cccs3)cc2c1`, in the series with Plasmodium falciparum [1], the IC50 was above 20 µM. Also, the viability at 20 µM in series [2] was determined as 93.2%.
`COc1nc2ccc(C)cc2cc1CN(Cc1cccs1)Cc1cc2cc(C)ccc2nc1Cl`: in the series with Plasmodium falciparum [1], the IC50 turned out to be 12.6 µM. In series [2], the viability at 20 µM was determined as 87.9%.
As for `Oc1ccc2nc(Cl)c(CN(Cc3ccccn3)Cc3cc4cc(O)ccc4nc3Cl)cc2c1`, in the series on Plasmodium falciparum [1], the IC50 was 2.5 µM. In series [2], the viability at 20 µM was found to be 88.8%.
Turning to `COc1ccc2nc(OC)c(CNCc3cccnc3)cc2c1`, in the series on Plasmodium falciparum [1], the IC50 stood at 12.8 µM. Further, the viability at 20 µM in series [2] was determined as 100%.
Turning to `COc1nc2ccccc2cc1CN(Cc1cccnc1)Cc1cc2cc(C)ccc2nc1Cl`, the IC50 in the series on Plasmodium falciparum [1] is 9.8 µM. In series [2], the viability at 20 µM is 98.3%.
Take `Cc1ccc2nc(Cl)c(CN(Cc3cccnc3)Cc3cc4c(C)cc(C)cc4nc3Cl)cc2c1`: the IC50 in the series on Plasmodium falciparum [1] turned out to be 7.6 µM. In series [2], the viability at 20 µM came to 80.3%.
The matching figures for `COc1nc2cc(C)cc(C)c2cc1CNCc1ccccn1`: 0.23 µM and 56.7%.
On to `COc1nc2cc(C)cc(C)c2cc1CNCc1cccs1`, for which the IC50 in the series on Plasmodium falciparum [1] was above 20 µM. For the same compound, the viability at 20 µM in series [2] is 87.5%.
In the case of `COc1nc2ccc(F)cc2cc1CN(Cc1cccs1)Cc1cc2cc(C)ccc2nc1Cl`, the concentration for half-maximal inhibition (IC50) in the series on Plasmodium falciparum [1] is 11.3 µM. For the same compound, in series [2], the viability at 20 µM is 95.2%.
With `Clc1nc2ccccc2cc1CNCc1ccncc1`, the IC50 with Plasmodium falciparum [1] was found to be 2.3 µM. Besides, the viability at 20 µM in series [2] is 73.7%.
The matching figures for `COc1nc2ccc(F)cc2cc1CN(Cc1cccnc1)Cc1cc2cc(C)ccc2nc1Cl`: 9.6 µM and 92.6%.
On to `COc1nc2ccccc2cc1CNCc1ccncc1`, for which the half-inhibitory concentration (IC50) in the series with Plasmodium falciparum [1] is 2.1 µM. In addition, the viability at 20 µM in series [2] is 69.9%.
In the case of `COc1ccc2nc(OC)c(CN(Cc3ccccn3)Cc3cc4cc(OC)ccc4nc3OC)cc2c1`, the IC50 with Plasmodium falciparum [1] is 3.4 µM. The viability at 20 µM in series [2] came to 79.5%.
The matching figures for `COc1nc2cc(C)cc(C)c2cc1CN(Cc1ccccn1)Cc1cc2c(C)cc(C)cc2nc1OC`: 2.8 µM and 90.1%.
Turning to `COc1nc2ccccc2cc1CNCc1cccs1`, the IC50 with Plasmodium falciparum [1] is above 20 µM. The viability at 20 µM in series [2] was determined as 89.9%.
In the case of `Clc1nc2ccccc2cc1CN(Cc1ccccn1)Cc1cc2ccccc2nc1Cl`, the IC50 with Plasmodium falciparum [1] is above 20 µM. Moreover, the viability at 20 µM in series [2] was 90.6%.
On to `COc1nc2ccccc2cc1CNCc1cccnc1`, for which the IC50 in the series with Plasmodium falciparum [1] stood at 13.4 µM. The viability at 20 µM in series [2] was found to be 89.9%.
Take `COc1nc2cc(C)cc(C)c2cc1CN(Cc1cccnc1)Cc1cc2cc(C)ccc2nc1Cl`: the IC50 in the series on Plasmodium falciparum [1] turned out to be 12.3 µM. In series [2], the viability at 20 µM stood at 77.6%.
The matching figures for `COc1nc2cc(C)cc(C)c2cc1CN(Cc1cccs1)Cc1cc2cc(C)ccc2nc1Cl`: above 20 µM and 86%.
With `Cc1ccc2nc(Cl)c(CN(Cc3ccccn3)Cc3cc4cc(C)ccc4nc3Cl)cc2c1`, the IC50 in the series on Plasmodium falciparum [1] is above 20 µM. Moreover, in series [2], the viability at 20 µM amounted to 93%.
On to `COc1ccc2nc(Cl)c(CN(Cc3cccs3)Cc3cc4cc(C)ccc4nc3OC)cc2c1`, for which, in the series on Plasmodium falciparum [1], the IC50 was 13.4 µM. In series [2], the viability at 20 µM came to 103%.
In the case of `COc1nc2cc(C)cc(C)c2cc1CNCc1ccncc1`, in the series on Plasmodium falciparum [1], the IC50 is 12 µM. In addition, the viability at 20 µM in series [2] amounted to 60.7%.
In the case of `COc1nc2ccc(C)cc2cc1CNCc1cccs1`, the IC50 with Plasmodium falciparum [1] is above 20 µM. In series [2], the viability at 20 µM amounted to 99.7%.
For the compound `Cc1cc(C)c2cc(CNCc3cccnc3)c(Cl)nc2c1`, the IC50 with Plasmodium falciparum [1] is above 20 µM. Moreover, the viability at 20 µM in series [2] came out at 77.2%.
For the compound `COc1ccc2nc(Cl)c(CN(Cc3ccccn3)Cc3cc4cc(OC)ccc4nc3Cl)cc2c1`, the IC50 in the series on Plasmodium falciparum [1] is above 20 µM. For the same compound, the viability at 20 µM in series [2] turned out to be 83.8%.
As to `COc1nc2ccccc2cc1CN(Cc1ccco1)Cc1cc2cc(C)ccc2nc1Cl`, the IC50 in the series with Plasmodium falciparum [1] came out at 12.8 µM. Besides, the viability at 20 µM in series [2] stood at 84.4%.
For the compound `COc1nc2ccc(C)cc2cc1CNCc1cccnc1`, the IC50 in the series with Plasmodium falciparum [1] was determined as 13.4 µM. Also, the viability at 20 µM in series [2] came to 99.5%.
As for `C=C[C@H]1CN2CC[C@H]1C[C@H]2[C@H](O)c1ccnc2ccc(OC)cc12` [QUININE], the IC50 in the series on Plasmodium falciparum [3] was found to be 0.826 µM.
For the compound `Clc1ccc2nc(Cl)c(CN(c3ccccc3)c3nnc(-c4ccccc4)o3)cc2c1`, the IC50 in the series on Plasmodium falciparum [3] amounted to 0.089 µM.
In the case of `COc1nc2ccccc2cc1CN(Cc1ccccn1)Cc1cc2ccccc2nc1Cl`, the IC50 in the series with Plasmodium falciparum [1] is above 20 µM. The viability at 20 µM in series [2] was determined as 89.9%.
As for `COc1nc2ccccc2cc1CN(Cc1ccccn1)Cc1cc2ccccc2nc1OC`, the IC50 in the series with Plasmodium falciparum [1] came out at 3.5 µM. The viability at 20 µM in series [2] was found to be 89%.
Consider `COc1nc2ccc(F)cc2cc1CNCc1cccs1`, for which, in the series on Plasmodium falciparum [1], the IC50 was above 20 µM. Also, in series [2], the viability at 20 µM is 93.5%.
On to `COc1nc2ccc(C)cc2cc1CN(Cc1ccccn1)Cc1cc2cc(C)ccc2nc1OC`, for which the IC50 in the series on Plasmodium falciparum [1] is above 20 µM. For the same compound, the viability at 20 µM in series [2] came to 93.3%.
For `COc1ccc2nc(Cl)c(CN(Cc3cccs3)Cc3cc4c(C)cc(C)cc4nc3OC)cc2c1`, the IC50 in the series with Plasmodium falciparum [1] was above 20 µM. Besides, the viability at 20 µM in series [2] was 85.4%.
`COc1ccc2nc(OC)c(CN(Cc3cccs3)Cc3cc4cc(C)ccc4nc3Cl)cc2c1`: in the series with Plasmodium falciparum [1], the 50% inhibitory concentration (IC50) was found to be 0.93 µM. Moreover, the viability at 20 µM in series [2] stood at 99.2%.
